Source: PubChem BioAssay
Rows were chosen to be rich in hits. Some 2.5% of all compounds tested hit in one or more screens of this group.
S100A4 inh HTS: inhibitors of S100A4-myosin IIA peptide binding, primary screen, biochemical, fluorescence polarization, TAMRA-MyoIIA peptide; 0.14% of 360,000 active; AID 652163, 2013; Protein S100-A4 (Homo sapiens), P26447; inhibition, % at 10.7 µM;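 active = mean inhibition of at least 70% across replicates, with every replicate also reaching that level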
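Material: S100A4 monomer (human). Medium: Calcium-containing HEPES buffer, pH 7.2. Probe or stimulus: labelled myosin peptide probe, 5 nM. Compound dosing: one concentration per compound. Timing: polarization read 5 min after assay mix addition, stable 5–60 min. Benchmarks: DMSO as neutral control, TFP as positive control.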
miR-122 sensor: miR-122 Renilla sensor signal increase in Huh7, primary screen, miR-122 inhibitor project, cell-based, single point, plate reader; activation (reporter increase), % at 12.5 µM; 0.3% of 340,000 active; Huh7 miR-122 Renilla luciferase sensor, 48 h; neutral wells = 0, positive control = 100; AID 602342, 2012;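 active = mean replicate activation score at least 90 and every replicate individually at or above 90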;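 note: higher luciferase means less miR-122 activity so hits act as miR-122 inhibitors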
E-sel inducer: E-selectin induction in HUVECs, primary screen, imaging, HUVEC, immunofluorescence imaging, single point. normalized: neutral wells 0, TNF-alpha wells 100. activation, % at 7.58 µM. 0.37% of 260,000 active. AID 686992, 2013;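 active = mean E-selectin-positive cell signal at least 10% of the positive control, reached in at least 60% of replicates, without over 20% cell loss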
Target sequence (P16581 whole entry, looked up): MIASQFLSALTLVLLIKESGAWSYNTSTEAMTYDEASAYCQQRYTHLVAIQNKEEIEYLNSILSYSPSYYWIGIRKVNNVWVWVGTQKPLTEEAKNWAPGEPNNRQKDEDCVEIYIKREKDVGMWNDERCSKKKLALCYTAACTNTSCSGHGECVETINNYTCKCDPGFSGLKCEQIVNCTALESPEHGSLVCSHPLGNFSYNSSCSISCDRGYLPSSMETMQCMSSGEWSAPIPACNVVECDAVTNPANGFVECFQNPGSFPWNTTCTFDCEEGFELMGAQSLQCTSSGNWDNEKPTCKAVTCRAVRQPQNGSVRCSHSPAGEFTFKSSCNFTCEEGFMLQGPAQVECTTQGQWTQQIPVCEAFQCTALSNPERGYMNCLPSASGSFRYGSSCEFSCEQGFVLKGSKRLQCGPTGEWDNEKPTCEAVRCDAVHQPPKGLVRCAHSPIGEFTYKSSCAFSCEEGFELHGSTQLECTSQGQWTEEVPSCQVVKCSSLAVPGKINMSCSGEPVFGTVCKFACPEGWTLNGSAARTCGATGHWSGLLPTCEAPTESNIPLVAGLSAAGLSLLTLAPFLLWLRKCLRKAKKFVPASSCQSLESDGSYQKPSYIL
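Assay system: HUVEC primary endothelial cells. Input: 3,000 HUVEC seeded per well. Doses: one compound dose added by pin transfer. Read-out basis: % PE-positive cells. Benchmarks: TNF-alpha high, DMSO low. Detection: immunofluorescence imaging. Buffer or medium: EGM-2, gelatin.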
SIRT5 block: SIRT5 desuccinylase inhibitors, primary screen, biochemical, fluorescence imaging, single point, set 5; NAD-dependent protein deacylase sirtuin-5, mitochondrial (Homo sapiens), Q9NXA8; Purified SirT5, succinyl-peptide AMC, trypsin-coupled fluorescence; inhibition, % at 15 µM; 1.1% of 330,000 active; AID 652115, 2013; in the data active = inhibition above about 15%
FGF22 binding: binders of human FGF22 protein, primary screen, FGF22 synaptogenesis inhibitor project, biophysical, thermal shift, single point; recombinant FGF22 thermal shift, SYPRO orange fluorescence; percent of sucrose octasulfate shift, DMSO zero; 1.5% of 340,000 active; activity (Tm shift, normalised), % at 9.99 µM;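 active = mean Tm shift, scaled 0 neutral to 100 positive control, at about 1.3% or above, every replicate too, limit read from the data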
A number is an active result; - = inactive; . = not tested or not shown; ! = a repeat was not active; [ ] = dose if it differs, or a comment.

SMILES | S100A4 inh HTS | miR-122 sensor | E-sel inducer | SIRT5 block | FGF22 binding
CC(C)Cn1c(N)c(C(=O)COC(=O)c2ccc([N+](=O)[O-])o2)c(=O)n(C)c1=O | - | . | - | - | 43.0
CC1(C)CC(NC(=S)NC2CC2)CC(C)(C)N1 | - | - | - | - | 43
CNC[C@H]1Oc2ccc(NS(=O)(=O)c3ccc(F)cc3)cc2CC(=O)N([C@H](C)CO)C[C@@H]1C | - | - | - | - | -
C[C@@H]1CN([C@H](C)CO)C(=O)c2cc(/C=C/c3ccccc3)cnc2O[C@H]1CN(C)Cc1cccnc1 | - | - | - | - | -
O=C(Nc1ccc(F)cc1)N1CCCCN2[C@H](C1)[C@H](c1ccc(-c3ccccc3F)cc1)[C@@H]2CO | - | - | . | 17.6 | -
O=C(CC1c2cc(F)ccc2C=C(c2ccsc2)N1c1ccc(C#CCCO)cc1)c1ccco1 (centres undefined) | - | . | - | 17 | -
CC(=O)N(C)C[C@@H]1Oc2ncc(C#Cc3ccccc3F)cc2C(=O)N([C@H](C)CO)C[C@@H]1C | - | - | - | - | -
C[C@@H]1CN([C@@H](C)CO)C(=O)c2c(c3ccccc3n2C)-c2ccccc2CO[C@@H]1CN(C)Cc1ccc2c(c1)OCO2 | - | . | - | 20.2 | -
O=C(Nc1cc(C(=O)Nc2ccccc2C(=O)O)cc(C(=O)Nc2ccccc2C(=O)O)c1)c1ccccc1 | - | - | - | 24.7 | .
CSc1ncccc1C(=O)NCC1CCCCC1 | - | - | - | . | -
CCCC(=O)Oc1ccc(N(C(=O)CCC)S(=O)(=O)c2cccs2)cc1 | - | - | . | - | 43.3
CCOC(=O)C1(Cc2cccc(Cl)c2)CCCN(C(=O)c2ccco2)C1 (centres undefined) | - | - | . | - | -
CNS(=O)(=O)c1cc(N)ccc1C | - | . | - | - | -
COc1cccc(S(=O)(=O)Nc2ccc3c(c2)[C@@H]2C[C@@H](CC(=O)O)O[C@H](CO)[C@@H]2O3)c1 | - | - | - | - | -
COc1ccc(S(=O)(=O)NC2CCCCC2)c(C)c1C | . | 111.4 | . | . | .
CC(C)(C)OC(=O)N(CCc1ccccc1)Cc1ccccc1OCc1cccc(NC(=O)C2CCCC2)c1 | - | . | - | 29 | -
Cc1ccccc1OCC(=O)NNC=O | - | - | . | - | 43
O=C(NCc1ccco1)c1ccc(F)c(S(=O)(=O)N2CCCCC2)c1 | - | . | - | - | 43
O=C(C[C@@H]1C[C@H]2c3cc(NS(=O)(=O)c4ccc(F)cc4)ccc3O[C@H]2[C@H](CO)O1)NCc1ccc(Oc2ccccc2)cc1 | - | 150[16.7 µM] | - | - | -
CCN(CC)c1ccc2nc3c4ccccc4c(=O)cc-3oc2c1 | - | . | 203 | - | -
CC(C)(C)c1ccc(C(CC(=O)O)NC(=O)c2ccccc2F)cc1 (centres undefined) | - | - | . | - | 42.9
Cc1ccc(C(=O)O/N=C2\CCCc3ccccc32)cc1 | . | - | . | . | .
CC1SC(=NC(=O)c2ccncc2)NC1=O (centres undefined) | - | . | . | - | 44
C[C@@H]1CN([C@@H](C)CO)C(=O)c2cccc(NC(=O)c3ccc(-c4nccs4)cc3)c2O[C@@H]1CN(C)Cc1ccc(C(=O)Nc2ccccc2N)cc1 | - | 213[16.7 µM] | - | - | -
O=c1oc(-c2ccc(O)c(O)c2)cc2cccc(O)c12 | - | - | . | - | -
SMILES | S100A4 inh HTS | miR-122 sensor | E-sel inducer | SIRT5 block | FGF22 binding
CCCCOc1ccc(C(=O)N/C(=C\c2cccc([N+](=O)[O-])c2)C(=O)OCCC)cc1 | . | - | . | . | .
Cc1[nH]c2ccccc2c1/C=N/NC(=O)c1cccs1 | - | . | - | - | -
CCCCCCNS(=O)(=O)c1ccc(Cl)s1 | . | 209 | . | . | .
C[C@H]1CN([C@@H](C)CO)C(=O)c2cccc(NC(=O)c3ccncc3)c2O[C@@H]1CN(C)Cc1ccc(C(F)(F)F)cc1 | - | 107.5[16.7 µM] | - | - | 16.6
O=C(COC(=O)CSCc1ccccc1)NCc1ccccc1 | - | . | - | - | 43.4
CN(C)S(=O)(=O)c1cccc(NC(=S)N/N=C/c2cc(Br)ccc2O)c1 | - | - | . | 29 | -
Cc1ccc(CNCC(=O)Nc2ccc(C)cc2Br)cc1 | - | - | . | - | 43.6
O=C(COC(=O)c1cccc(S(=O)(=O)N2CCc3ccccc32)c1)NCc1ccco1 | - | . | . | - | 43.9
C[C@@H]1CN([C@@H](C)CO)C(=O)c2cc(NC(=O)Cc3cn(C)c4ccccc34)ccc2O[C@@H]1CN(C)C(=O)Nc1ccc(F)cc1 | - | - | - | - | -
O=S(=O)(c1ccc(F)cc1)N1CCN(c2ncccn2)CC1 | - | - | - | - | -
C[C@H](CO)N1C[C@H](C)[C@H](CN(C)S(=O)(=O)c2cn(C)cn2)Oc2ccc(NC(=O)Nc3ccccc3)cc2C1=O | - | - | - | - | -
COc1ccc2c3c([nH]c2c1)[C@H](CO)N(C(=O)Cc1ccccc1)CC31CN(C(=O)Cc2ccccc2)C1 | - | . | - | - | -
CCCCC[C@@H](C)N1C[C@@H](COCc2ccccc2)Oc2cc(N3CCC[C@H]3CO)ccc2S1(=O)=O | - | . | - | - | -
COc1ccc(C2=NN(CCC(=O)NC3CCC(C)CC3)C(=O)CC2)cc1 (centres undefined) | 88.4 | - | . | - | -
COc1ccc(Cl)cc1-c1cc(C(=O)N[C@H](C)c2ccccc2)[nH]n1 | 141.5 | - | - | - | -
C[C@H](CO)N1C[C@H](C)[C@@H](CN(C)Cc2cccc(C(=O)O)c2)Oc2ncc(C#CCN(C)C)cc2C1=O | - | - | . | - | -
CC(=O)Nc1cccc(C(=O)NC2CCCc3c2cnn3-c2ccccc2F)c1 (centres undefined) | 199 | - | . | - | -
